Compounds with a hit are over-represented: about 3.7% of the library has one in this group of screens.
KCNK3 inh: human KCNK3 channel inhibition, primary screen. O14649. CHO-KCNK3 thallium flux, FluxOR fluorescence; stronger effect = lower value. B-score at 10 µM. hit rate 0.84% among 340,000;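 active means B-score under library mean minus 4 SD, starting fluorescence ratio at most library mean plus 5 SD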;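 further: more negative B-score means stronger inhibition of thallium flux through KCNK3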
KCNQ1 act: potentiators or activators of human KCNQ1 potassium channel | B-score at 10 µM | P51787 | AID 2648 | hit rate 0.35% among 310,000 | CHO-K1 KCNQ1, thallium flux FluxOR fluorescence; stronger effect = higher value;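 active means fluorescence ratio B-score, a plate-corrected score, at least three library SD, with initial intensity B-score within 5 SD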
Target sequence (P51787 whole entry, looked up): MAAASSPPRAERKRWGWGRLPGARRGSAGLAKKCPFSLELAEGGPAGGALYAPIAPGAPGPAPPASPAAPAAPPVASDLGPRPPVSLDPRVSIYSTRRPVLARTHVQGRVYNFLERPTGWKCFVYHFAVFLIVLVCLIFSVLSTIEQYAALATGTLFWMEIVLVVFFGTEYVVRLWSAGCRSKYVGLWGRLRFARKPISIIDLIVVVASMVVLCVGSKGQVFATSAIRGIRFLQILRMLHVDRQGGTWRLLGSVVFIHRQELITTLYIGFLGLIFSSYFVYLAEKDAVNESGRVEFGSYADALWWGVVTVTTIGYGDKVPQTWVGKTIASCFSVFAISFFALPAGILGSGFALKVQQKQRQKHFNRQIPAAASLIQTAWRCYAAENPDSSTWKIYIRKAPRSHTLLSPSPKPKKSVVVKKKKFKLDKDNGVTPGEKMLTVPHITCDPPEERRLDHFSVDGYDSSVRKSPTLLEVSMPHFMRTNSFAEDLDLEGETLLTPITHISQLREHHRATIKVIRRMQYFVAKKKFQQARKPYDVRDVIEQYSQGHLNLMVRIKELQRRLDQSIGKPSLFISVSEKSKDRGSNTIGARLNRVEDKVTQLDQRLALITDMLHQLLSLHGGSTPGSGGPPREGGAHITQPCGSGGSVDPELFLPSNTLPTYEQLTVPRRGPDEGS
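System: Stable KCNQ1 CHO-K1 line | Incubation: 90 min dye loading and 20 min compound exposure, both at room temperature | Measure: Ratio B score | Medium: Assay buffer for compound exposure, DMSO matched across wells | Compound dosing: Single-concentration screen | Probe or stimulus: K+/Tl+ depolarizing stimulus | Measured by: Kinetic FluxOR fluorescence, 10 s baseline plus 110 s post-stimulus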
KCNK9 block: inhibitors of human KCNK9 two-pore domain potassium channel. hit rate 1.2% among 310,000. B-score at 10 µM. HEK293 KCNK9, FluxOR thallium flux fluorescence; stronger effect = lower value. AID 488922;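 active means ratio B-score over 3 SD below the library mean, with starting fluorescence within 5 SD of its mean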;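 further: negative B-score means less thallium flux so channel inhibition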
hERG rescue: compounds protecting human hERG from proarrhythmic drug block | activation (rescue from dofetilide block), less the hit threshold, % at 10 µM | Q12809 | hit rate 0.51% among 310,000 | CHO-hERG, FluxOR thallium flux, dofetilide IC70 present;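 active means activation above the mean of controls blocked by dofetilide plus 5 SD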;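 further: thallium influx through hERG after potassium depolarization seen as dye fluorescence rise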
Kir21 block: inhibitors of mouse Kir2.1 inward-rectifier potassium channel | HEK293-Kir2.1, FluxOR thallium flux fluorescence; stronger effect = lower value | B-score at 10 µM | hit rate 0.85% among 310,000 | P35561;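 active means fluorescence ratio B-score at or below minus 3 SD of library scores, with starting-brightness B-score within 2 SD, cut at about -4.2 in these data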;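 further: channel flux triggered by added potassium and thallium sulfate stimulus; B-score of peak minus minimum fluorescence over baseline after thallium stimulus; more negative B-score means stronger Kir2.1 block with less thallium influx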
KCNQ1 block: human KCNQ1 channel inhibition; P51787; B-score at 10 µM; CHO-K1 KCNQ1, FluxOR thallium flux fluorescence; stronger effect = higher value; hit rate 1.3% among 310,000;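 active means compounds whose thallium flux B-score, printed positive for inhibition, exceeds three library SD while starting fluorescence stays within three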;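 further: channel opened by potassium depolarization with thallium stimulus after 20 min compound exposure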
KCNK9 inh conf: confirmation of human KCNK9 potassium channel inhibitors; shares compounds with KCNK9 block; inhibition, % at 10 µM; hit rate 43% among 4,900; AID 492992; HEK293 KCNK9 cells, FluxOR thallium flux fluorescence;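 active means thallium signal inhibited by more than 5 SD of the compound-free buffer control wells, on both duplicate plates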;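 further: 0% = assay buffer control wells without compound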
Kir21 sel: tests whether KCNK9 modulators also affect mouse Kir2.1; shares compounds with KCNK9 block; Kir2.1 cells, FluxOR thallium flux fluorescence; inhibition, % at 10 µM; hit rate 4% among 4,900; AID 492993;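 active means thallium signal drop more than 5 SD beyond the mean of the no-compound control wells, seen in both duplicate plates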;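 further: signal is fluorescence rise after thallium addition divided by baseline fluorescence; plate controls were assay buffer only for no effect and full block by chlorpromazine control for full effect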
KCNK9 uninduced: second counter-screen for KCNK9 modulators: effect in non-induced cells; AID 492997; shares compounds with KCNK9 block; inhibition, % at 10 µM; non-induced KCNK9-HEK293, FluxOR thallium flux; hit rate 40% among 4,900;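 active means thallium signal drop beyond 5 SD of the untreated control mean, on both duplicate plates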;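 further: plate controls were buffer only IC0 wells for no effect and SID17386958 at its maximal inhibitory level for full effect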
* hit, by the source's call; i = inactive; x = not tested or not shown.

SMILES	KCNK3 inh	KCNQ1 act	KCNK9 block	hERG rescue	Kir21 block	KCNQ1 block	KCNK9 inh conf	Kir21 sel	KCNK9 uninduced
CCN(CC)CCNC(=S)Nc1ccc2nc(N3CCCC3)cc(C)c2c1	i	i	-9.4*	-5.6	0.24	i	i	i	i
O=c1c2c(ncn2C2CCCC2)n(Cc2ccccc2)c(=O)n1CCOc1ccccc1	i	i	i	-1.5	-1.36	i	i	i	i
COc1ccc(C(=O)C(OC(=O)c2ccccc2Cl)c2ccccc2)cc1 (stereo unspecified)	i	i	-8.12*	-10.1	0.45	i	59.5%*	i	24.5%*
COc1ccc2nc(Nc3nc(CSc4ccc(C)cc4)cc(=O)[nH]3)nc(C)c2c1	i	i	i	-6.0	-1.31	i	i	i	i
COc1ccc(N2CCN(c3nc(-c4cccs4)nc4ccccc34)CC2)cc1	i	i	-14.4*	-17.0	1.89	i	31.0%*	i	28.0%*
O=C1COc2ccc(C(=O)COC(=O)c3c(F)cccc3Cl)cc2N1	i	x	x	x	x	x	x	x	x
CC1(C)C(C=C(Cl)Cl)C1C(=O)N/N=C/c1ccccc1F (stereo unspecified)	i	i	-9.55*	-12.7	-1.72	i	i	i	27.0%*
CC(=O)OC[C@H]1O[C@@H](n2ncc(=O)[nH]c2=O)[C@H](OC(C)=O)[C@@H]1OC(C)=O	x	i	i	-3.1	1.23	i	x	x	x
Clc1ccc(-c2ccc(CN3CCCCC3)o2)cc1	i	i	i	-7.8	0.08	i	x	x	x
CCN(Cc1ccccc1)S(=O)(=O)c1ccc(C(=O)N(CCCN(C)C)c2nc3ccc(F)cc3s2)cc1	i	i	i	-25.6	-0.53	i	x	x	x
O=C(CCc1ccccc1)N1CCCC(Nc2ccc(F)cc2)C1 (stereo unspecified)	i	i	i	-6.1	-0.66	i	i	i	i
CCOC(=O)c1c(NC(=S)Nc2ccccc2)sc2c1CC(C)(C)SC2	i	i	-9.05*	-2.2	0.03	8*	i	i	33.0%*
COc1ccccc1C/C(N)=N/OC(=O)COc1cccc(C)c1C	i	i	i	-2.1	0.27	i	i	i	i
O=C(COc1ccc2c(c1)CCC2)N1CCN(c2ccccc2F)CC1	i	i	i	-6.3	-1.53	i	i	i	i
CCCn1ncc([C@@H]2C[C@H]3CN(Cc4cccc(Cl)c4)C(=O)[C@]34CCCN24)c1C	i	i	i	-11.4	0.01	i	x	x	x
COc1ccc(CCC(=O)N2CCCC(Nc3ccc(OC)cc3)C2)cc1 (stereo unspecified)	i	i	i	-3.9	-3.13	i	i	i	i
O=C1NN(c2ccccc2)C(=O)/C1=C/c1ccc(Sc2cccc3ccccc23)o1	i	i	i	-10.5	-0.02	i	i	i	i
CC(=O)Nc1ccc([N+](=O)[O-])cn1	i	i	-8.38*	-5.4	-0.24	i	i	i	i
C=C(C(=O)c1ccccc1)C(c1ccccc1)C(C)C(=O)c1ccccc1 (stereo unspecified)	i	i	-11.5*	-7.7	-4.38*	i	73.0%*	i	44.0%*
Cc1ccc(C(=O)C2CC2)cc1C	i	x	x	x	x	x	x	x	x
Cc1cc(C)c(S(=O)(=O)c2ccccc2)c(OC(=O)c2c(Cl)cc(Cl)cc2Cl)n1	i	i	-10.4*	-6.9	0.88	i	52.0%*	i	32.5%*
Cc1ccc(S(=O)(=O)/N=C2/NC(=O)/C(=C/c3ccccc3)S2)cc1	i	i	i	-8.7	-0.16	i	i	i	i

Screening results deposited in PubChem BioAssay by Johns Hopkins Ion Channel Center.
